Assay results from publication PMC4539249 (ACS infectious diseases, 2015).
Read-outs that look alike come from different tables or passages of the source. Blank lines part the entries; values can stand above or below the molecule they belong to.

Experiments:
[1] = system: T. brucei bloodstream form (BSF) parasites; experiment: T. brucei growth inhibition; format: cell-based, Trypanosoma brucei brucei Lister 427; conditions: Trypanosoma brucei, read-out: T. brucei EC50
[2] = system: AT-rich DNA dodecamer duplex; conditions: DSC, shift on inhibitor binding; cited from earlier work
[3] = in vitro; conditions: human
[4] = in vitro; conditions: human; remark: listed apart in the source
[5] = system: T. brucei brucei Lister 427; experiment: T. brucei brucei Lister 427 mouse model of infection; format: in vivo, BALB/C mice; conditions: treated mice, i.p. for 4 days (8 at 3 and 10 mg/kg)
[6] = treatment of the second or neurological phase of HAT; no reference given; cited from earlier work
[7] = target: T. brucei farnesyl diphosphate synthase (TbFPPS) (Trypanosoma brucei, UniProt Q57WF1); experiment: TbFPPS inhibition, coupled colorimetric assay; format: biochemical; conditions: read-out: TbFPPS IC50; duplicate ± SD; highest inhibitor concentration 316 μM
[8] = target: T1, human FPPS (Homo sapiens, UniProt P14324); experiment: Human FPPS inhibition; format: biochemical; conditions: read-out: IC50 against human FPPS
T1 sequence (P14324 1-419): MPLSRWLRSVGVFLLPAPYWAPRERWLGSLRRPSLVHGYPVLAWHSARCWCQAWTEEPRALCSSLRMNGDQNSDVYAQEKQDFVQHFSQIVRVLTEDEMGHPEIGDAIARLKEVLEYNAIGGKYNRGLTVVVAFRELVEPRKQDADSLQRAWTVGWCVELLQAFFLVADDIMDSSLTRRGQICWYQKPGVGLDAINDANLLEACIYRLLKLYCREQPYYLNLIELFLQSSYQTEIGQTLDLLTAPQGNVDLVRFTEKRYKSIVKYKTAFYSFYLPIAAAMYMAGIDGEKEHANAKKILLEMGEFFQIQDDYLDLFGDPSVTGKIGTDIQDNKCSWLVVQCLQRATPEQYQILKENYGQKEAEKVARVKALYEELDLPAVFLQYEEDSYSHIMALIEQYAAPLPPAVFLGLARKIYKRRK

[9] = system: T. brucei k-DNA and nuclear DNA replication; experiment: Visualization of DNA replication; format: cell-based, Trypanosoma brucei; conditions: EdU click chemistry, 72 h treatment
Summary of the method: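 Bloodstream-form trypanosomes, after 72 h exposure to test compound (DMSO vehicle as control), were pulsed 16 h with EdU, washed in PBS, fixed in cold 100% ethanol and dried. EdU was detected by Cu(I)-catalysed click labelling with Alexa Fluor 488 azide ([…]), and the cells were counterstained with 10 μg/ml DAPI. Nuclear and k-DNA signals were assessed by fluorescence microscopy.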

SMILES: N=C(N)c1ccc(OCCCCCOc2ccc(C(=N)N)cc2)cc1 [compound 2, pentamidine]
EC50 ([1]; 72 h): 5.5 nM | EC50 [1]: 5 nM | ΔTm [2]: 2.7 °C | CC50 at 72 h [3]: < 400 nM | CC50 at 72 h [4]: < 400 nM | parasitemia [5]: no parasitemia observed

SMILES: Nc1nc(N)nc(Nc2ccc([As]3SCC(CO)S3)cc2)n1 (stereo not shown) [compound 3, melarsoprol]
lethal in patients [6]: 5-10%

IC50 [7]: ~50000 nM | IC50 [8]: ~50000 nM
SMILES: N=C(N)c1ccc(-c2ccc(-c3ccc(C(=N)N)cc3)o2)cc1 [compound 6]

SMILES: CC[n+]1c(-c2ccccc2)c2cc(N)ccc2c2ccc(N)cc21 [ethidium bromide]
k-DNA replication in T. brucei [9]: completely blocked
